Activity calls are given as the source filed them. The calls are words filed in the database; no cut-off is given here.
Tests used:
[1] = system: MCF7; assay: Inhibition of PI3K/AKT signalling pathway in human MCF7 cells assessed as downregulation of 85ap-PI3K expression at 1 to 4 uM measured after 48 hrs by Western blot analysis; type: cell-based; details: dose 1-4 µM
How it was run: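 After 48 h exposure to compound at several concentrations, cells collected and proteins extracted. SDS-PAGE on 5–15% gels, transfer to nitrocellulose, blocking 2 h in 5% nonfat milk in PBS/0.1% Tween 20, primary antibodies overnight at 4 °C, biotin-conjugated secondary 1 h. Detection on X-ray film; band densitometry.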

[2] = system: MDA-MB-231; assay: Induction of G2/M phase cell cycle arrest in human MDA-MB-231 cells assessed as upregulation of p-cdc25c at ser216 residue protein expression at 9 uM measured after 48 hrs by western blot analysis; type: functional, cell-based
[3] = system: MGC-803; assay: Anticancer activity against human MGC-803 cells assessed as inhibition of cell growth measured after 72 hrs by MTT assay; type: functional, cell-based; details: MGC-803, 72 h
How it was run: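 Cells seeded at 3000 exponentially growing cells/well and incubated 12 h at 37 °C. Medium then replaced with fresh medium containing graded compound concentrations for 72 h; 5-FU positive control. MTT (5 mg/mL solution) added for 4 h, formazan dissolved in DMSO, absorbance read at 570 nm (reference 630 nm). Relative percentage inhibition of viable cells calculated; IC50 reported as mean ± standard deviation.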

[4] = system: MDA-MB-231; assay: Induction of apoptosis in human MDA-MB-231 cells assessed as late apoptotic cells at 9 uM measured after 48 hrs in presence of cdc25c inhibitor, NSC663284 by AnnexinV-FITC/PI staining based flow cytometry (reference value: 8.3%); type: functional
[5] = system: MDA-MB-231; assay: Induction of mitochondrial membrane potential loss in human MDA-MB-231 cells assessed as green fluorescence intensity at 9 uM measured after 48 hrs by JC1 staining-based flow cytometry analysis (reference value: 0.8%); type: functional
[6] = system: MDA-MB-231; assay: Induction of apoptosis in human MDA-MB-231 cells assessed as early apoptotic cells at 9 uM measured after 48 hrs by Annexin V-FITC/propidium iodide staining based flow cytometric analysis (reference value: 1%); type: functional
[7] = system: MCF7; assay: Induction of apoptosis in human MCF7 cells assessed as increase in cleaved PARP protein expression at 1 to 4 uM measured after 48 hrs by western blot analysis; type: functional, cell-based; details: dose 1-4 µM
How it was run: (§1)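 MCF-7 and MDA-MB-231 breast cancer cells treated 48 h with a concentration series, then lysed for protein. SDS-PAGE on 5–15% gels, transfer to nitrocellulose. Blocked 2 h in 5% nonfat milk/PBS-0.1% Tween 20, primary antibodies overnight at 4 °C, biotin-conjugated secondary 1 h. X-ray film detection with densitometric quantification.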

[8] = system: MDA-MB-231; assay: Induction of mitochondrial membrane potential loss in human MDA-MB-231 cells assessed as green fluorescence intensity at 6 uM measured after 48 hrs by JC1 staining-based flow cytometry analysis (reference value: 0.8 %); type: functional
[9] = system: MDA-MB-231; assay: Induction of apoptosis in human MDA-MB-231 cells assessed as late apoptotic cells at 6 uM measured after 48 hrs by Annexin V-FITC/propidium iodide staining based flow cytometric analysis (reference value: 0.3%); type: functional
[10] = system: MCF7; assay: Induction of apoptosis in human MCF7 cells assessed as early apoptotic cells at 2 uM measured after 48 hrs by Annexin V-FITC/propidium iodide staining based flow cytometric analysis (reference value: 3 %); type: functional
[11] = system: MDA-MB-231; assay: Inhibition of colony formation in human MDA-MB-231 cells incubated for 24 hrs followed by medium removal and measured after 7 days by crystal violet staining based assay; type: functional, cell-based; details: dose 3-9 µM
How it was run: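 Cells seeded at 1 × 10³ per well in six-well plates and left overnight. Compound (DMSO solution) given in fresh medium for 24 h, then medium removed and plates grown another 7 days. Colonies washed with PBS, fixed in 4% paraformaldehyde 30 min, stained with 0.1% crystal violet 30 min, photographed and counted.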

[12] = system: MCF7; assay: Induction of G2/M phase cell cycle arrest in human MCF7 cells assessed as decrease in cyclinB1 protein expression at 1 to 4 uM measured after 48 hrs by western blot analysis; type: functional, cell-based; details: dose 1-4 µM
How it was run: (§2)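 Cells exposed to graded concentrations for 48 h, then proteins extracted. Run on SDS-PAGE (5–15% gels) and transferred to nitrocellulose. Blocked 2 h in 5% nonfat milk in PBS/0.1% Tween 20, primary antibody overnight at 4 °C, biotin-conjugated secondary 1 h. Visualized on X-ray film with densitometric quantitation; three independent experiments.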

[13] = system: MCF7; assay: Induction of apoptosis in human MCF7 cells assessed as increase in cleaved caspase 9 protein expression at 4 uM measured after 48 hrs in presence of cdc25c inhibitor, NSC663284 by western blot analysis; type: functional, cell-based
How it was run: (§3)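 Four arms per cell line: untreated, test compound, 0.3 µM NSC663284 alone, and combination. Proteins harvested after 48 h and resolved by SDS-PAGE on 5–15% gels, transferred to nitrocellulose. Blocked 2 h in milk/PBS-Tween, primary antibodies overnight at 4 °C, biotin-conjugated secondary. Read on X-ray film with densitometry.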

[14] = system: MCF7; assay: Induction of mitochondrial membrane potential loss in human MCF7 cells assessed as red fluorescence intensity at 1 uM measured after 48 hrs by JC1 staining-based flow cytometry analysis (reference value: 91.9%); type: functional
[15] = system: MCF7; assay: Induction of mitochondrial membrane potential loss in human MCF7 cells assessed as red fluorescence intensity at 2 uM measured after 48 hrs by JC1 staining-based flow cytometry analysis (reference value: 91.9%); type: functional
[16] = system: MDA-MB-231; assay: Induction of apoptosis in human MDA-MB-231 cells assessed as increase in cleaved PARP protein expression at 9 uM measured after 48 hrs in presence of cdc25c inhibitor, NSC663284 by western blot analysis; type: functional, cell-based; how it was run: as §3
[17] = system: MDA-MB-231; assay: Cell cycle arrest in human MDA-MB-231 cells assessed as accumulation at G1 phase at 3 uM measured after 48 hrs by propidium iodide staining based flow cytometry (reference value: 46.28%); type: functional
[18] = system: MDA-MB-231; assay: Induction of apoptosis in human MDA-MB-231 cells assessed as increase in cleaved caspase 3 protein expression at 3 to 9 uM measured after 48 hrs by western blot analysis; type: functional, cell-based; details: dose 3-9 µM; how it was run: as §1
[19] = system: MCF7; assay: Induction of apoptosis in human MCF7 cells assessed as increase in cleaved caspase 3 protein expression at 4 uM measured after 48 hrs in presence of cdc25c inhibitor, NSC663284 by western blot analysis; type: functional, cell-based; how it was run: as §3
[20] = system: MDA-MB-231; assay: Antiproliferative activity against human MDA-MB-231 cells assessed as reduction in cell viability at 0.03 to 16 uM measured after 24 to 72 hrs by MTT assay; type: functional, cell-based; details: dose 0.03-16 µM, time 24-72 hrs
How it was run: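 MTT viability time course on the breast cancer cells with increasing compound concentrations for 24, 48 and 72 h. Cells seeded at 3000/well and allowed 12 h before treatment. MTT (5 mg/mL solution) applied for 4 h, crystals dissolved in DMSO, absorbance read at 570/630 nm. Viability expressed relative to untreated cells.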

[21] = system: MDA-MB-231; assay: Induction of apoptosis in human MDA-MB-231 cells assessed as early apoptotic cells at 6 uM measured after 48 hrs by Annexin V-FITC/propidium iodide staining based flow cytometric analysis (reference value: 1%); type: functional
[22] = system: MCF7; assay: Induction of G2/M phase cell cycle arrest in human MCF7 cells assessed as increase in cdc25c protein expression at 1 to 4 uM measured after 48 hrs by western blot analysis; type: functional, cell-based; details: dose 1-4 µM; how it was run: as §2

`C[C@H]1O[C@@H](n2cnc3c(N)nc(F)nc32)[C@H](O)[C@H]1OCP(=O)([O-])[O-].[Na+].[Na+]` was tested, and the inhibition [1] was “Active”, the Activity [2] was “Active” and the IC50 [3] was 6.18 µM. The Activity [4] was 3.2%, the Activity [5] was 63% and the Activity [6] was 24.8%. The Activity [7] was “Active”, the Activity [8] was 36.2% and the Activity [9] was 18.8%. For the same compound, the Activity [10] was 46.3%, the inhibition [11] was “Dose-Dependent Effect” and the Activity [12] was “Active”. For the same compound, the Activity [13] was “inactive”, the Activity [14] was 90.9% and the Activity [15] was 67.2%. For the same compound, the Activity [16] was “inactive”, the Activity [17] was 44.13% and the Activity [18] was “Active”. The Activity [19] was “inactive”, the Activity [20] was “Active” and the Activity [21] was 19.1%. The Activity [22] was “Active”.
